The values below come from the array DNA melting data of Ke et al. (doi:10.1101/2024.01.08.574731).

A short description of data set [1]: folding enthalpy; higher = less favourable; fluorescence melt of hairpins on a sequencing array, two-state fit. As to conditions: sodium 0.088 M. In short, it runs like this: (§1)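 With Cy3 and quencher oligos annealed, library hairpins on a sequenced MiSeq flow cell were imaged for Cy3 fluorescence in 50 mM Na-HEPES pH 8.0, 25 mM NaCl, in 2.5 °C steps up to 60 °C. Melting temperature and folding enthalpy were derived from bootstrapped two-state fits of signals normalised to pre-quench Cy3 and to control constructs. Four replicates were combined by inverse variance, with fitted temperatures raised by 9.35 °C to match UV melts.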

The nature of data set [2]: melting temperature; fluorescence melt of hairpins on a sequencing array, two-state fit, raised by 9.35 °C to match UV melts. The settings on record: sodium 0.088 M. In short, it runs like this: as §1

Regarding GCGTAGCTACGC ((((....)))), in data set [1], the folding enthalpy was -52.9 kJ/mol. In addition, the Tm in data set [2] worked out at 68.1 °C.

As to GGATCCGAAAGGATTCC ((((((....))).))), the folding enthalpy in data set [1] is -126 kJ/mol. The Tm in data set [2] came to 51.7 °C.

With GATCCCTGTGGGATC ((((((...)))))), in data set [1], the folding enthalpy is -146 kJ/mol. In addition, the Tm in data set [2] is 66.7 °C.

Consider GATCAGCTCCTGATC ((((((...)))))), for which the folding enthalpy in data set [1] is -181 kJ/mol. The Tm in data set [2] amounted to 50 °C.

For GACTGGGGAAACCCAATC ((.((((....)))).)), the folding enthalpy in data set [1] was -61 kJ/mol. In data set [2], the Tm turned out to be 31.7 °C.

Regarding GCGGTAGAAATACCGC ((((((....)))))), the folding enthalpy in data set [1] was -151 kJ/mol. Besides, the Tm in data set [2] is 66.9 °C.

As to GCTGTGCGAAAGCGGAGC (((..((....))..))), the folding enthalpy in data set [1] was -92 kJ/mol. Besides, the Tm in data set [2] is 54.9 °C.

As for GGAATGTCGAAAGACTCC (((..(((....)))))), the folding enthalpy in data set [1] was -59.9 kJ/mol. The Tm in data set [2] was found to be 32.6 °C.

Consider GATCTAATTATAGATC ((((((....)))))), for which the folding enthalpy in data set [1] was -121 kJ/mol. Moreover, in data set [2], the Tm was 37.9 °C.

For CGGCGCGGAAACGCACCG (((.(((....))).))), in data set [1], the folding enthalpy is -123 kJ/mol. Moreover, the Tm in data set [2] is 67.4 °C.

For the sequence GATCCCCCGAGGGATC ((((((....)))))), the folding enthalpy in data set [1] is -145 kJ/mol. In addition, the Tm in data set [2] is 62.1 °C.

GCTCTTGCGAAAGCAAGC (((..(((....)))))): the folding enthalpy in data set [1] was -36.1 kJ/mol. For the same sequence, in data set [2], the Tm amounted to 36.2 °C.

In the case of GTTCACGAAAGTGTGAAC ((((((....)))..))), the folding enthalpy in data set [1] is -108 kJ/mol. Moreover, the Tm in data set [2] stood at 47.3 °C.

Consider ACCCTGAAAAGGGT (((((....))))), for which the folding enthalpy in data set [1] was -80.5 kJ/mol. Further, the Tm in data set [2] was found to be 53.2 °C.

As for GTATAACGAAAGTTTAC (((.(((....)))))), the folding enthalpy in data set [1] is -70.4 kJ/mol. The Tm in data set [2] came to 30.4 °C.

Turning to GGCACCACGAAAGTGGCC (((..(((....)))))), the folding enthalpy in data set [1] is -48.7 kJ/mol. The Tm in data set [2] worked out at 38.1 °C.

With GATCGTTCAAACGATC ((((((....)))))), the folding enthalpy in data set [1] was -179 kJ/mol. Moreover, the Tm in data set [2] was 55 °C.

With GCGATTGTCGC ((((...)))), the folding enthalpy in data set [1] is -82 kJ/mol. Besides, the Tm in data set [2] turned out to be 48.2 °C.

Turning to GCCGGAGGAAACCCCGAC (.(((.(....).))).), in data set [1], the folding enthalpy was -28.2 kJ/mol. In data set [2], the Tm amounted to 30.2 °C.

In the case of GCGGAAACCCGC ((((....)))), the folding enthalpy in data set [1] is -87.4 kJ/mol. The Tm in data set [2] stood at 50.2 °C.

As for GTGAGTTCGAAAGAACAC (((..(((....)))))), the folding enthalpy in data set [1] is -64.4 kJ/mol. Further, in data set [2], the Tm stood at 44.6 °C.

GCCGAGCGAAAGCATGGC (((..((....))..))): the folding enthalpy in data set [1] was -118 kJ/mol. In addition, the Tm in data set [2] is 64 °C.

Regarding GTTTTCCCGAAAGGGAAC (((..(((....)))))), in data set [1], the folding enthalpy is -44.8 kJ/mol. Also, in data set [2], the Tm amounted to 36.5 °C.

Turning to GGGGTGGGAAACTACCCC (((((.(....).))))), the folding enthalpy in data set [1] was -195 kJ/mol. For the same sequence, the Tm in data set [2] came to 55.8 °C.

For GCTGGGCGAAAGCGCCGC ((.(.((....)).).)), the folding enthalpy in data set [1] was -76.1 kJ/mol. The Tm in data set [2] came out at 47.4 °C.

Take GTCACAACGAAAGTTGAC (((..(((....)))))): the folding enthalpy in data set [1] is -48.9 kJ/mol. In data set [2], the Tm was 33.2 °C.

Regarding GGCTGCGAAAGCACAGCC ((((((....)))..))), the folding enthalpy in data set [1] was -107 kJ/mol. In addition, in data set [2], the Tm came out at 57.8 °C.

Consider GTGGTCGGAAACGACTGC (..((((....))))..), for which the folding enthalpy in data set [1] was -59.8 kJ/mol. Also, the Tm in data set [2] came out at 49.5 °C.

GATCGAGCACTCGATC ((((((....)))))): the folding enthalpy in data set [1] is -180 kJ/mol. Also, the Tm in data set [2] was determined as 57.6 °C.

GTCGACGAAAGTCCGGAC ((((((....)))..))): the folding enthalpy in data set [1] was -75.7 kJ/mol. Further, in data set [2], the Tm was determined as 37 °C.

Take GTCACCGGAAACGGTAAC ((.((((....)))).)): in data set [1], the folding enthalpy was -69.6 kJ/mol. In addition, the Tm in data set [2] turned out to be 38.4 °C.

For the sequence GCAAGATCGAAAGATTGC (((..(((....)))))), in data set [1], the folding enthalpy was -89.2 kJ/mol. For the same sequence, the Tm in data set [2] is 38 °C.

Consider GTGGACGAAAGTCCGCAC ((((((....)))..))), for which the folding enthalpy in data set [1] was -49.5 kJ/mol. The Tm in data set [2] amounted to 55.7 °C.

With GCCCTGGGAAACTAGGGC (((((.(....).))))), in data set [1], the folding enthalpy was -186 kJ/mol. Further, in data set [2], the Tm is 55.3 °C.

GATCCCCCGTGGGATC ((((((....)))))): in data set [1], the folding enthalpy was -154 kJ/mol. For the same sequence, in data set [2], the Tm worked out at 60.5 °C.

In the case of GGTGATGGAAACATCGCC ((.((((....)))).)), in data set [1], the folding enthalpy was -189 kJ/mol. In addition, in data set [2], the Tm was found to be 55.6 °C.

Turning to GAGGGTCCGAAAGGACTC (((..(((....)))))), in data set [1], the folding enthalpy was -39.8 kJ/mol. For the same sequence, the Tm in data set [2] turned out to be 41.3 °C.
